Data on 3 molecules can be found in article PMC9398548 (European journal of pharmaceutical sciences : official …, 2020).

Data set [1] has as its system murine leukemia P-388 cells. To be noted: read-out: antiproliferative IC50, P-388 cells; ref Bonnet et al., 2014; cited from earlier work.
Data set [2] concerns human colon cancer HT-29 cells. To be noted: read-out: antiproliferative IC50, HT-29 cells; ref Bonnet et al., 2014; cited from earlier work.
For data set [3], the system named is human prostate cancer PC-3 cells. The settings on record: read-out: antiproliferative IC50, PC-3 cells; ref Bonnet et al., 2014; cited from earlier work.
A further data set concerns the target HDAC4 (Homo sapiens, UniProt P56524). Briefly: HDAC enzyme activity assay, HDAC4. The format is biochemical. To be noted: read-out: HDAC4 IC50; Means ±SD, n=3. The method, boiled down:
(§1)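 Enzymes were recombinant: HDAC8, and the codon-optimised human HDAC4 catalytic domain (pET14b). Serial inhibitor dilutions in 25 mM Tris-HCl, 75 mM KCl, 0.001% Pluronic F-127, pH 8.0 were pre-incubated with enzyme for 1 h at 30 °C. Reaction ran 60 min at 30 °C with 20 μM Boc-Lys(trifluoroacetyl)-AMC and was stopped with 1.7 μM SATFMK. Trypsin (0.4 mg/ml) released AMC; fluorescence read at Ex 350/Em 450 nm. Triplicate; IC50 from dose-response curves.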

In a further data set the target is T1, HDAC8 (Homo sapiens, UniProt Q9BY41).
T1 sequence (Q9BY41 1-377): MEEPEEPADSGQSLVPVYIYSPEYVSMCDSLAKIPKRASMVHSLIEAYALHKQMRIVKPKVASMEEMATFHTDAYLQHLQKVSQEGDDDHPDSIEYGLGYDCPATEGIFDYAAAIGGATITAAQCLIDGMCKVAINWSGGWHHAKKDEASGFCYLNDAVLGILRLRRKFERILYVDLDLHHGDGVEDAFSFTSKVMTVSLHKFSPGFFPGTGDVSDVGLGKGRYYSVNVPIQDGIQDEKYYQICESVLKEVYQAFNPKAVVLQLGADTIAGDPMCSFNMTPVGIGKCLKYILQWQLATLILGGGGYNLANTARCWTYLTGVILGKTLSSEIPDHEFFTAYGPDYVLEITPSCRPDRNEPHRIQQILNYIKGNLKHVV
Briefly: HDAC enzyme activity assay, HDAC8. The format is biochemical. The method, boiled down: as §1

Another data set relates to K562 cells. Briefly: MTT cytotoxicity assay in K562 cells. The format is cell-based. The settings on record: read-out: K562- IC50; MTT, 48 h, Mean±SD, n=3. In outline: (§2)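 Cells were grown in suspension in RPMI 1640 with 10% FBS and penicillin/streptomycin/amphotericin B at 37 °C under 5% CO2. They were seeded at ~5×10^3 cells/well, kept overnight, then exposed to test compounds diluted in DMSO for 48 h. Cells were pelleted (300 g, 4 °C, 5 min) and washed twice in phosphate buffer. MTT (5 mg/ml stock) was added for 4 h at 37 °C, formazan dissolved in DMSO, and A570 read. Triplicate; IC50 given as mean±SD.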
In general terms: Tetrazolium dyes change colour on reduction, which living cells bring about.

Data set [4] has as its system CEM cells. In words: MTT cytotoxicity assay in CEM cells. The format is cell-based. To be noted: read-out: CEM- IC50, 48 h, Mean±SD, n=3. In outline: as §2
The target of the next data set is HDAC1 (Homo sapiens, UniProt Q13547). In words: HDAC enzyme activity assay, HDAC1. The format is biochemical. To be noted: read-out: HDAC1 IC50; Means ±SD, n=3.
Chain of HDAC1 (Q13547 whole entry, species assumed): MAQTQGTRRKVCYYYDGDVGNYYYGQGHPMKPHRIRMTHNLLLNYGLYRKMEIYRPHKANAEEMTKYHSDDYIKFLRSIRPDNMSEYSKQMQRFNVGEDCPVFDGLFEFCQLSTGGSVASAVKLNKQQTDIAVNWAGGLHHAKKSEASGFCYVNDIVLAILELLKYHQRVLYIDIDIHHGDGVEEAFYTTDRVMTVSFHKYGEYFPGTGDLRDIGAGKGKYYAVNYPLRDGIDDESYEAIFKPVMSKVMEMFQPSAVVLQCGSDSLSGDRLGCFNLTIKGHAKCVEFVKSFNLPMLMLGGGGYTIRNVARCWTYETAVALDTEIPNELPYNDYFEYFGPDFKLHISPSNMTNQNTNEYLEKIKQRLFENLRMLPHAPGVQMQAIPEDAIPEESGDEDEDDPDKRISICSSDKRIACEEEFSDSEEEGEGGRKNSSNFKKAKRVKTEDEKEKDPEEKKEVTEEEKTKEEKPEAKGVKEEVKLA
A further data set deals with T2, HDAC6 (Homo sapiens, UniProt Q9UBN7).
T2 sequence (Q9UBN7 1-1215): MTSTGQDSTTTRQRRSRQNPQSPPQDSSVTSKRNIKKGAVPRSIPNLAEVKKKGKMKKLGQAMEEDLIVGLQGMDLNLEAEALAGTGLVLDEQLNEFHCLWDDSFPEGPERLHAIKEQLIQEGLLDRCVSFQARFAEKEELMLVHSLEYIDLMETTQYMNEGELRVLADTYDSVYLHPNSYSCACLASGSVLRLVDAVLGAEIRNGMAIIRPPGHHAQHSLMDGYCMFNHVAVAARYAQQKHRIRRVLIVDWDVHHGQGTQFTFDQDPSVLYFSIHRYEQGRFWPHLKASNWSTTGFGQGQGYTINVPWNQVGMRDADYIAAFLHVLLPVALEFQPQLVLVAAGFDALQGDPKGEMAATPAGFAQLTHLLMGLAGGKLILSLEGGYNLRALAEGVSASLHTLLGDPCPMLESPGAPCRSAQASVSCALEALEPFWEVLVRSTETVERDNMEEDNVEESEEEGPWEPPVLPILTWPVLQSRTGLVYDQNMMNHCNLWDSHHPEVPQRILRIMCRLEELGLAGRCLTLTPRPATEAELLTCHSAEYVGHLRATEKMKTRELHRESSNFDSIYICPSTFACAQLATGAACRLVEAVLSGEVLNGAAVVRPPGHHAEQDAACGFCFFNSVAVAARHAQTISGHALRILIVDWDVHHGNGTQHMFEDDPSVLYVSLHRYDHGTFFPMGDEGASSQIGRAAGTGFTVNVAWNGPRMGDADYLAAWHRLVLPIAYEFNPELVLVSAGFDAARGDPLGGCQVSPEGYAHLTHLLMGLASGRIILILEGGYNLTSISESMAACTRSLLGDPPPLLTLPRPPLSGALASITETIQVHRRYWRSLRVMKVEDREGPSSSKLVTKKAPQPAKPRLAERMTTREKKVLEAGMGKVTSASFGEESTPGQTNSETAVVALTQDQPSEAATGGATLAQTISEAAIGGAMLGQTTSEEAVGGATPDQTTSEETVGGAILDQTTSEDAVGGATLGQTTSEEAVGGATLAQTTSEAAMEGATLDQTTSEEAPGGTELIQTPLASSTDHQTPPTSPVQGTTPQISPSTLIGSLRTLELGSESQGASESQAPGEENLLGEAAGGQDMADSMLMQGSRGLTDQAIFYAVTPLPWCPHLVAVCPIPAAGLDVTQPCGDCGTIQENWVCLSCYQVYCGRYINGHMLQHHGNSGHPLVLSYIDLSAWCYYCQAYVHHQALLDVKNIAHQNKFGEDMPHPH
In words: HDAC enzyme activity assay, HDAC6. The format is biochemical. To be noted: read-out: HDAC6 IC50; Means ±SD, n=3.

A further data set has as its system white blood cells (WBCs). In words: MTT assay on non-transformed white blood cells. The format is cell-based, human. The settings on record: 48 h treatment with 100 μM. The method, boiled down: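 WBCs from a healthy adult volunteer were isolated by HiSep centrifugation at 400 xg for 30 min, followed by repeated RBC lysis and PBS washes. Cells were held at 37 °C under 5% CO2 overnight in 96-well plates. Test compound was applied at 2.5–100 μM for 48 h. After two PBS washes, MTT was added for 4 h at 37 °C; formazan was dissolved in DMSO and absorbance read at 570 nm.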

The test system of the next data set is GLUT5. The format is cell-based, human. In outline: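 Uses hexose-transporter-null VW4000 yeast expressing human GLUT5, cultured at 30 °C and 180 rpm. Cells were grown one day in YEP/2% maltose with G418, then 1–2 days in YEP/2% fructose starting from OD600 ~0.5. Washed cells in PBS pH 7.4 (OD600 ~10) took up 10 mM C14-fructose for 10 min. Uptake was stopped with ice-cold KPi/LiCl quench buffer pH 5.5, then filtered and scintillation-counted. Controls were 1% DMSO and 100 μM MSNBA. Screening was at 100 μM; three independent measurements.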

The target in another data set is T3, GLUT4 (Homo sapiens, UniProt P14672).
T3 sequence (P14672 1-509): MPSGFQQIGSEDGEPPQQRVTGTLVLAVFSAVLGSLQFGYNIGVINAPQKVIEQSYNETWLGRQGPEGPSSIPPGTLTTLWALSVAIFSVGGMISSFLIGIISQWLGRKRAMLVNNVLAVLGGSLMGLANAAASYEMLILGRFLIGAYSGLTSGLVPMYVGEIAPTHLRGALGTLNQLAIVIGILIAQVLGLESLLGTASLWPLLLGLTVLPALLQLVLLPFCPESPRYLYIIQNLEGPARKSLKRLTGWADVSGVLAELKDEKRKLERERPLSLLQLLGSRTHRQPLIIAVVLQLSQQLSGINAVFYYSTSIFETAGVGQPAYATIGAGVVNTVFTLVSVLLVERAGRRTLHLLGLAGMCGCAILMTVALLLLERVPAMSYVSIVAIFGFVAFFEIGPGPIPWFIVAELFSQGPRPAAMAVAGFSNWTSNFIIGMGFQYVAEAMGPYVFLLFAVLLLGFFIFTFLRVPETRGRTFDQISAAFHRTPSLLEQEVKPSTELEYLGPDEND
The format is cell-based. The method, boiled down: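 VW4000fgy1erg4 hxt0 yeast expressing human GLUT4 were cultured at 30 °C, first in SC-uracil/1% maltose and then in SC-uracil/0.2% glucose from OD600 ~0.5. Cells in PBS pH 7.4 (OD600 ~10) were fed 5 mM C14-glucose for 10 min. The reaction was quenched in ice-cold buffer pH 5.5, then filtered and scintillation-counted. Vehicle control was 1% DMSO; 200 μM phloretin served as positive control.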

A further data set addresses T4, GLUT1 (Homo sapiens, UniProt P11166).
T4 sequence (P11166 1-492): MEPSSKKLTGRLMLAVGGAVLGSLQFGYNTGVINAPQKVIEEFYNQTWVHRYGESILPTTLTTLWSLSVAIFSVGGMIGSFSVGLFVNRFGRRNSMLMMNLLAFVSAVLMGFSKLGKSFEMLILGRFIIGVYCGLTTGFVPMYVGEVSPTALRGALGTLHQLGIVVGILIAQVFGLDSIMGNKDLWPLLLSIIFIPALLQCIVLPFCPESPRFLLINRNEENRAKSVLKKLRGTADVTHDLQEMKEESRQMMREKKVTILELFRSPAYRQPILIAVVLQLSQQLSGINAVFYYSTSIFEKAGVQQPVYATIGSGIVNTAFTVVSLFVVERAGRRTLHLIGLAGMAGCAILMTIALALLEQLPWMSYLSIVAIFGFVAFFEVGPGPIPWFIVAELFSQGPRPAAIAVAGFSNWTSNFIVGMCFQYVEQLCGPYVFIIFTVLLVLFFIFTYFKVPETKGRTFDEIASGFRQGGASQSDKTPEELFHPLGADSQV
The format is cell-based. In outline: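 VW4000fgy1 hxt0 yeast carrying human GLUT1 were grown at 30 °C: first in SC-uracil/2% maltose for 2–3 days, then 1–2 days in SC-uracil/2% glucose from OD600 ~0.5. Cells were resuspended in PBS pH 7.4 at OD600 ~10 and given 5 mM C14-glucose for 10 min. Uptake was quenched with ice-cold buffer pH 5.5, filtered, and counted. Controls: 1% DMSO and 200 μM phloretin.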

Data set [5] deals with CEM cells. In words: Apoptosis induction by flow cytometry. The format is cell-based. To be noted: IC50 concentration, 24 h. The method, boiled down: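 CEM cells seeded in 24-well plates and held overnight at 37 °C under CO2. Medium was then replaced, and cells were exposed to the test compound for 24 h; untreated cells served as the negative control. Cells were washed in PBS, pelleted at 500 xg and 4 °C, resuspended in ice-cold binding buffer, and stained with annexin V-FITC plus PI for 15 min on ice in the dark. Analysed by flow cytometry, in triplicate.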
(Flow cytometry measures light scatter and fluorescence of single cells or particles in a stream.)

Data set [6] has as its system CEM cells. In words: Cell cycle analysis by flow cytometry. The format is cell-based. To be noted: IC50 concentration, 24 h. In outline: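 Cells were seeded in 24-well plates overnight, then given fresh medium and exposed to the test compound for 24 h beside an untreated control. After a PBS wash, cells were fixed in ice-cold 70% ethanol on ice for 2 h, then washed again. They were stained with PI for 15 min at 37 °C and analysed by flow cytometry within 30 min, in triplicate.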

Setting [7] is: primary screen, 100 μM compound.

Chain of HDAC4 (P56524 655-1084 limits assumed): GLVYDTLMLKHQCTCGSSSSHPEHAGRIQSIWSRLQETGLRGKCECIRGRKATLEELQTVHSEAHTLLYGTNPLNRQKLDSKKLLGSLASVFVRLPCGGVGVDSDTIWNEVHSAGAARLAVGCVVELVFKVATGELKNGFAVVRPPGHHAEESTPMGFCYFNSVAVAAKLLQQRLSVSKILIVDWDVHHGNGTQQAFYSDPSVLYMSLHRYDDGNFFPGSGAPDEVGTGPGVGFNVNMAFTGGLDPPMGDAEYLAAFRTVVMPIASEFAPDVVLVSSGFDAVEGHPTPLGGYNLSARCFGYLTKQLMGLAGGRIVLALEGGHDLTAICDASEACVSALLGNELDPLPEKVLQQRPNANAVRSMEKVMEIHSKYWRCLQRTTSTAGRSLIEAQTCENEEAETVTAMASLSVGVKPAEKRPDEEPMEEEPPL

The IC50 is the concentration that gives 50% inhibition. `O=C1C[C@@H]2/C(=C(O)\C=C\c3ccccc3)C(=O)C=C[C@@H]2O1` [(+)-Cryptocaryone]: the IC50 in [1] is 0.04 µM; in data set [2], 0.32 µM; in data set [3], 1.6 µM.

Regarding `Cc1ccc(C=C2SC(=O)N(CC(=O)Nc3ccc(Cl)cc3C(F)(F)F)C2=O)cc1C` [Compound G3, N-(4-Chloro-2-trifluoromethylphenyl)-2-[5-(3,4-dimethylbenzylidene)-2,4-dioxothiazolidin-3-yl] acetamide], the IC50 is above 50 µM on HDAC4; 16 ± 2 µM on HDAC8 (read-out: HDAC8 IC50, Means ±SD, n=3); 26.4 ± 3.07 µM with K562 cells; 25.9 ± 2.95 µM with CEM cells [4]; above 50 µM at HDAC1; 17 ± 2 µM on HDAC6. Besides, the “HDAC-8 relative enzyme activity” value on HDAC8 (primary screening at 50 μM) is listed as below 50%.

Consider `O=C(CN1C(=O)SC(=Cc2ccc(Cl)cc2)C1=O)Nc1ccc(Cl)cc1C(F)(F)F` [Compound G5, 2-[5-(4-Chlorobenzylidene)-2,4-dioxothiazolidin-3-yl]-N-(4-chloro-2-trifluromethylphenyl) acetamide], for which the “viable WBC cells” value with white blood cells (WBCs) is reported as “More than 66%”. In the data set with K562 cells, the IC50 was found to be 34.9 ± 1.07 µM. Also, the “decrease of relative transport activity of GLUT5” value with GLUT5 (setting [7]) is recorded as above 50%. The IC50 with GLUT5 (read-out: GLUT5 IC50, hxt0 yeast cells expressing GLUT5, 10 mM C14-fructose, 10 minutes) amounted to 34.5 ± 2.4 µM. For the same molecule, the “decrease of relative transport activity of GLUT4” value on GLUT4 (setting [7]) is on record as above 50%. In addition, the IC50 on GLUT4 (read-out: GLUT4 IC50, hxt0 yeast cells expressing GLUT4, 5 mM C14-glucose, 10 minutes) was found to be 9.5 ± 2.8 µM. On GLUT1 (setting [7]), the “decrease of relative transport activity of GLUT1” value was above 50%. Further, the IC50 at GLUT1 (read-out: GLUT1 IC50, hxt0 yeast cells expressing GLUT1, 5 mM C14-glucose, 10 minutes) came to 5.4 ± 1.3 µM. Further, in the data set with CEM cells [5], the “percentage of cells in early apoptotic phase” value was found to be 1.30%, the “percentage of cells in late apoptotic phase” value is reported as 59.22%, the “percentage of live cells” value is given as 25.58% and the “percentage of necrotic cell population” value is given as 13.90%. Besides, the IC50 with CEM cells [4] is 13.5 ± 3.88 µM. Moreover, in the data set on CEM cells [6], the “percentage of cells arrested in G0-G1 phase” value was 52.0% and the “percentage of cells arrested in the G2-M phase” value is 22.1%.
